ChEMBL document CHEMBL1125163, “Evolution of a series of peptidoleukotriene antagonists: synthesis and structure-activity relationships of 1,6-disubstituted indoles and indazoles” (J Med Chem, 1990)
Each block holds one molecule with its values, some of them ahead of it. Calls of active or inactive are those of the source. The rule behind the calls is not given here.

Key:
[1] = test system: Cysteinyl leukotriene receptor (Cavia porcellus); experiment: Inhibition of the LTE4- induced contraction of guinea pig tracheal spirals at 10 uM; Not significant.; details: Trachea
[2] = test system: Cysteinyl leukotriene receptor (Cavia porcellus); experiment: Inhibition of the LTE4- induced contraction of guinea pig tracheal spirals at 10 uM.; details: Trachea
[3] = species on record: Cavia porcellus; experiment: Percent inhibition of the LTE4- induced contraction of guinea pig tracheal spirals at the concentration of 5 uM; assay type: functional; details: Trachea
Summary of the method: (§1)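 Guinea pig trachea cut into spiral strips, each trachea split into paired sections. Tissue bath at 37 °C in modified Krebs buffer gassed with 95% O2/5% CO2, 2 g resting tension, 60 min stabilization. After reproducible responses to 10 nM LTE4, compound was added for 10 min, then LTE4 challenge repeated. Percent inhibition is the 2nd vs 3rd response, adjusted by subtracting the vehicle-treated paired section. Paired t test, p < 0.05.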

[4] = species on record: Cavia porcellus; experiment: Percent inhibition of the LTE4- induced contraction of guinea pig tracheal spirals at the concentration of 0.1 uM; assay type: functional; details: Trachea
Summary of the method: as §1

[5] = species on record: Cavia porcellus; experiment: Percent inhibition of the LTE4- induced contraction of guinea pig tracheal spirals at the concentration of 3.3 uM; assay type: functional; details: Trachea
Summary of the method: as §1

[6] = species on record: Cavia porcellus; experiment: Percent inhibition of the LTE4- induced contraction of guinea pig tracheal spirals at the concentration of 1.0 uM; assay type: functional; details: Trachea
Summary of the method: as §1

[7] = Selectivity ratio of the compound; assay type: functional
[8] = pKB value of the compound
Summary of the method: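 Guinea pig tracheal strips at 37 °C in Krebs buffer. Cumulative LTE4 concentration-response curves were built in log increments, with responses expressed as % of the maximum to 30 µM carbachol. Antagonist was incubated 30 min before the curve, with vehicle on paired controls. EC50 came from linear regression. KB = [antagonist]/(dose ratio − 1) by the Furchgott method. One curve per tissue.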

[9] = species on record: Cavia porcellus; experiment: Percent inhibition of the LTE4- induced contraction of guinea pig tracheal spirals at the concentration of 1 uM; assay type: functional; details: Trachea
Summary of the method: as §1

[10] = species on record: Cavia porcellus; experiment: Percent inhibition of the LTE4- induced contraction of guinea pig tracheal spirals at the concentration of 0.33 uM; assay type: functional; details: Trachea
Summary of the method: as §1

[11] = test system: Cavia porcellus; experiment: Percent protection was determined from the time delay to the onset of dyspnea compared to that of control guinea pig at a concentration of 126 uM/kg; assay type: functional
Summary of the method: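 Conscious guinea pigs were pretreated ip with indomethacin (10 mg/kg) and propranolol (5 mg/kg). Compound was given orally in poly(ethylene glycol) 60 min before challenge with aerosolized 60 µM LTD4 for up to 5 min. End point was labored abdominal breathing, scored blind. % protection = (drug time − mean control time)/(max aerosol time − mean control time) × 100, with at least two vehicle animals per run.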

[12] = species on record: Cavia porcellus; experiment: Percent inhibition of the BaCl2 - induced contraction of guinea pig tracheal spirals at concentration of 100 uM; assay type: functional; details: Trachea
Summary of the method: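 Guinea pig tracheal strips contracted with barium chloride. Compound was tested at 100 µM, and the read-out is percent inhibition of the BaCl2-induced contraction.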

[13] = species on record: Cavia porcellus; experiment: Percent inhibition of the LTE4- induced contraction of guinea pig tracheal spirals at the concentration of 0 uM; Not significant; assay type: functional; details: Trachea
Summary of the method: as §1

inhibition [1]: inactive
SMILES: COc1cc(C(=O)O)ccc1Cn1ccc2ccc(NC(=O)Cc3ccc(-c4ccccc4)cc3)cc21

inhibition [2]: 77%
SMILES: COc1cc(C(=O)O)ccc1Cn1ccc2ccc(NC(=O)Cc3cccs3)cc21

SMILES: CCCCCCCC(=O)Nc1ccc2ccn(Cc3ccc(C(=O)O)cc3OC)c2c1
inhibition at 5 µM [3]: 53%

inhibition [1]: inactive
SMILES: CCCCCC(=O)Nc1ccc2nn(Cc3ccc(C(=O)O)cc3)cc2c1

SMILES: COc1cc(C(=O)O)ccc1Cn1ccc2ccc(NC(=O)CC3CCCC3)cc21
inhibition at 0.1 µM [4]: 34%

inhibition [1]: inactive
SMILES: CCCCCC(=O)Nc1ccc2c(cnn2Cc2ccccc2C(=O)O)c1

inhibition [1]: inactive
SMILES: COc1cc(C(=O)O)ccc1Cn1ccc2ccc(NC(=O)CCCCCCC(=O)O)cc21

inhibition [2]: 18%
SMILES: CCCC/N=C(\S)Nc1ccc2ccn(Cc3ccc(C(=O)O)cc3OC)c2c1

inhibition [1]: inactive
SMILES: COC(=O)Nc1ccc2ccn(Cc3ccc(C(=O)O)cc3OC)c2c1

SMILES: COc1cc(C(=O)O)ccc1Cn1ccc2ccc(NC(=O)NC(C)(C)C)cc21
inhibition at 3.3 µM [5]: 24%

SMILES: COc1cc(C(=O)O)ccc1Cn1ccc2ccc(NC(=O)OC3CCOC3)cc21 (centres undefined)
inhibition at 3.3 µM [5]: 70%

SMILES: COc1cc(C(=O)O)ccc1Cn1ccc2ccc(NC(=O)C(c3ccccc3)C3CCCC3)cc21 (centres undefined)
inhibition at 1 µM [6]: 27%

pKB [8]: 5.1
SMILES: CCCCCCOc1ccc(COc2ccccc2C(=O)O)cc1
inhibition at 5 µM [3]: 40%
Selectivity ratio [7]: 10

SMILES: CCCCC(CC)C(=O)Nc1ccc2ccn(Cc3ccc(C(=O)O)cc3OC)c2c1 (centres undefined)
inhibition at 1 µM [9]: 59%

SMILES: COc1cc(C(=O)O)ccc1Cn1ccc2ccc(NC(=O)OC(C)C)cc21
inhibition at 0.33 µM [10]: 24%

inhibition [1]: inactive
SMILES: CCCCCC(=O)N(C)c1ccc2ccn(Cc3ccc(C(=O)O)cc3OC)c2c1

inhibition [1]: inactive
SMILES: CCCCCC(=O)Nc1ccc2cn(Cc3ccccc3C(=O)O)nc2c1

inhibition [2]: 29%
SMILES: CCCCCC(=O)Nc1cccc2c1ccn2Cc1ccc(C(=O)O)cc1OC

inhibition [2]: 29%
SMILES: COc1cc(C(=O)O)ccc1Cn1ccc2ccc(NC(=O)Cc3ccc(C)cc3)cc21

inhibition [2]: 22%
SMILES: CCC(C(=O)Nc1ccc2cn(Cc3ccc(C(=O)O)cc3OC)nc2c1)c1ccccc1 (centres undefined)

SMILES: CCCCOC(=O)Nc1ccc2cnn(Cc3ccc(C(=O)O)cc3OC)c2c1
Protection [11]: 33%
inhibition at 0.33 µM [10]: 56%
inhibition at 100 µM [12]: 41%

SMILES: COc1cc(C(=O)O)ccc1Cn1ccc2ccc(NC(C)=O)cc21
inhibition [13]: inactive

SMILES: COc1cc(C(=O)O)ccc1Cn1ncc2ccc(NC(=O)OC3CCCC3)cc21
inhibition at 100 µM [12]: 44%
inhibition at 0.1 µM [4]: 65%

inhibition [2]: 13%
SMILES: COc1cc(C(=O)O)ccc1Cn1ccc2ccc(NC(=O)Cc3ccc(C(F)(F)F)cc3)cc21

SMILES: CCCC(C(=O)Nc1ccc2ccn(Cc3ccc(C(=O)O)cc3OC)c2c1)C1CCCC1 (centres undefined)
inhibition at 1 µM [6]: 62%

inhibition [2]: 62%
SMILES: COc1cc(C(=O)O)ccc1Cn1ccc2ccc(NC(=O)CCc3ccccc3)cc21

inhibition [2]: 44%
SMILES: COc1cc(C(=O)O)ccc1Cn1ccc2ccc(NC(=O)Cc3ccc(Cl)cc3)cc21

inhibition [2]: 50%
SMILES: CCCCOC(=O)Nc1ccc2cn(Cc3ccc(C(=O)O)cc3OC)nc2c1

SMILES: COc1cc(C(=O)O)ccc1Cn1ccc2ccc(NC(=O)NC3CCCC3)cc21
inhibition at 1 µM [9]: 73%

SMILES: COc1cc(C(=O)O)ccc1Cn1ccc2ccc(NC(=O)OC(C)(C)C)cc21
inhibition at 3.3 µM [5]: 10%

inhibition [1]: inactive
SMILES: CCCCCC(=O)Nc1ccc2cnn(Cc3ccccc3C(=O)O)c2c1

SMILES: COc1cc(C(=O)O)ccc1Cn1ccc2ccc(NC(=O)C3CCCC3)cc21
inhibition at 1 µM [9]: 58%

inhibition [2]: 42%
SMILES: COc1cc(C(=O)O)ccc1Cn1ccc2ccc(NC(=O)Nc3ccccc3C(F)(F)F)cc21

inhibition [1]: inactive
SMILES: COc1cc(C(=O)O)ccc1Cn1ccc2ccc(NC(=O)Cc3ccc(OC)c(OC)c3)cc21

SMILES: C/C=C/C=C/C(=O)Nc1ccc2ccn(Cc3ccc(C(=O)O)cc3OC)c2c1
inhibition at 5 µM [3]: 28%

inhibition [1]: inactive
SMILES: COc1cc(C(=O)O)ccc1Cn1ccc2ccc(NC(=O)CCCC(C)=O)cc21

inhibition [2]: 19%
SMILES: CCN(CC)C(=O)Nc1ccc2ccn(Cc3ccc(C(=O)O)cc3OC)c2c1

SMILES: CCCCNC(=O)Nc1ccc2ccn(Cc3ccc(C(=O)O)cc3OC)c2c1
inhibition at 1 µM [9]: 39%

inhibition [1]: inactive
SMILES: COc1cc(C(=O)O)ccc1Cn1ccc2ccc(NC(=O)Nc3ccccc3)cc21
